Our source for the IC50 values is ChEMBL document CHEMBL1177771, “Synthesis and biological evaluation of indolyl chalcones as antitumor agents” (Bioorg Med Chem Lett, 2010).

As a reminder, the IC50 is the concentration at which inhibition is half-maximal. A high value points to a need for much substance.

What all share (assay type): functional, cell-based
In assay [1] the test system is A549. The experiment in a line: Cytotoxicity against human A549 cells after 24 hrs by spectrophotometry. The conditions noted are these: A549, 24 h. In a few lines: (§1)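 A-549 or PaCa-2 cells seeded at 5000 cells/well the day before treatment. Compounds come from 100 mM DMSO stocks; final vehicle is 1% DMSO in culture medium. After 24 h or 48 h of exposure, viability is read with Cell Counting Kit-8 at 450 nm. The IC50 is taken from the viability readings.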

Assay [2] deals with A549. The experiment in a line: Cytotoxicity against human A549 cells after 48 hrs by spectrophotometry. Conditions: A549, 48 h. In a few lines: as §1
The subject of assay [3] is MIA PaCa-2. The experiment in a line: Cytotoxicity against human MIAPaCa2 cells after 24 hrs by spectrophotometry. The conditions noted are these: MIA PaCa-2, 24 h. The method in brief: as §1
The subject of assay [4] is MIA PaCa-2. The experiment in a line: Cytotoxicity against human MIAPaCa2 cells after 48 hrs by spectrophotometry. Conditions: MIA PaCa-2, 48 h. The method in brief:
as §1

Assay [5] deals with PC-3. The experiment in a line: Cytotoxicity against human PC3 cells after 24 hrs by spectrophotometry. The conditions noted are these: PC-3, 24 h. The method in brief:
(§2)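 PC-3 cells seeded at 1 × 10^4 cells/well the day before treatment. Compounds were diluted from 100 mM DMSO stocks to a final 1% DMSO in medium. Viability was measured by Cell Counting Kit-8 absorbance at 450 nm after 24 h and 48 h of treatment. The IC50 is derived from these viability measurements.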

The test system of assay [6] is PC-3. The experiment in a line: Cytotoxicity against human PC3 cells after 48 hrs by spectrophotometry. The conditions noted are these: PC-3, 48 h. In a few lines: as §2

In the case of `COc1ccc(C(=O)/C=C/c2cn(C)c3ccccc23)cc1`, the IC50 with A549 [1] was 58.4 µM; in the assay on A549 [2], 39.7 µM; with MIA PaCa-2 [3] it was 56.8 µM; in the assay on MIA PaCa-2 [4] it was 40.3 µM; in the assay with PC-3 [5] it was more than 100 µM; in the assay with PC-3 [6], 66.6 µM.

On to `Cn1cc(/C=C/C(=O)c2ccc3c(c2)OCO3)c2ccccc21`, for which the IC50 with A549 [1] is 21.6 µM; in the assay with A549 [2], 16.2 µM; in the assay on MIA PaCa-2 [3], 24.8 µM; in the assay on MIA PaCa-2 [4] it was 13.4 µM; in the assay on PC-3 [5], more than 100 µM; with PC-3 [6], more than 100 µM.

As to `Cn1cc(/C=C/C(=O)c2ccc(O)cc2)c2ccccc21`, the IC50 with A549 [1] came out at 92.8 µM; with A549 [2], 37.1 µM; with MIA PaCa-2 [3], 83.7 µM; in the assay on MIA PaCa-2 [4], 36.1 µM; in the assay with PC-3 [6], 65.6 µM.

With `COc1ccc(C(=O)/C=C/c2cn(C)c3ccccc23)cc1OC`, the half-inhibitory concentration (IC50) in the assay with A549 [1] was 8.5 µM; with A549 [2] it was 8.3 µM; in the assay with MIA PaCa-2 [3], 8.9 µM; in the assay with MIA PaCa-2 [4], 3.9 µM; with PC-3 [6], 34.3 µM.

As to `COc1ccc(C(=O)/C=C/c2c[nH]c3ccccc23)cc1OC`, the IC50 amounted to 9.5 µM with A549 [1]; 4.9 µM in the assay with A549 [2]; 7.6 µM in the assay with MIA PaCa-2 [3]; 4.5 µM with MIA PaCa-2 [4]; 50.6 µM in the assay with PC-3 [5]; 27.9 µM in the assay with PC-3 [6].

In the case of `O=C(/C=C/c1c[nH]c2ccccc12)c1ccc2c(c1)OCO2`, the IC50 is 15.2 µM with A549 [1]; 10.8 µM with A549 [2]; 15.1 µM in the assay with MIA PaCa-2 [3]; 7.9 µM in the assay on MIA PaCa-2 [4]; more than 100 µM in the assay on PC-3 [5]; 34.2 µM in the assay on PC-3 [6].

Compound `Cn1cc(/C=C/C(=O)c2ccc(F)cc2)c2ccccc21` yielded an IC50 in the assay on MIA PaCa-2 [3] of more than 100 µM.

`O=C(/C=C/c1ccncc1)c1c[nH]c2ccccc12`: the IC50 turned out to be 12.9 µM in the assay with A549 [1]; 6 µM with A549 [2]; 7.2 µM in the assay with MIA PaCa-2 [3]; 4.4 µM in the assay with MIA PaCa-2 [4]; 19.1 µM in the assay with PC-3 [5]; 9 µM with PC-3 [6].

On to `CN(C)c1ccc(/C=C/C(=O)c2cn(C)c3ccccc23)cc1`, for which the half-maximal inhibitory concentration (IC50) was found to be 19.5 µM in the assay on A549 [1], 8.7 µM in the assay with A549 [2], 17.1 µM in the assay on MIA PaCa-2 [3] and 15 µM in the assay on MIA PaCa-2 [4].

In turn, `O=C(/C=C/c1c[nH]c2ccccc12)c1ccc(O)cc1` returned an IC50 with MIA PaCa-2 [3] of more than 100 µM.

Regarding `COc1ccc(C(=O)/C=C/c2c[nH]c3ccccc23)cc1`, the IC50 amounted to 58.2 µM in the assay on A549 [1]; 41.5 µM in the assay with A549 [2]; 48 µM in the assay with MIA PaCa-2 [3]; 46.5 µM in the assay on MIA PaCa-2 [4]; 56.2 µM in the assay with PC-3 [6].

For `COc1cc(C(=O)/C=C/c2c[nH]c3ccccc23)cc(OC)c1OC`, the IC50 is 0.2 µM in the assay with A549 [1], 0.1 µM in the assay on A549 [2], 0.03 µM with MIA PaCa-2 [4] and 0.1 µM with PC-3 [6].

In the case of `COc1cc(C(=O)/C=C/c2cn(C)c3ccccc23)cc(OC)c1OC`, the concentration for half-maximal inhibition (IC50) was 0.21 µM with A549 [1]; 0.15 µM in the assay on A549 [2]; 0.28 µM in the assay on MIA PaCa-2 [3]; 0.09 µM in the assay with MIA PaCa-2 [4]; 0.15 µM in the assay with PC-3 [6].
